In one assay the target is T1, Adenosine receptor A1 (Homo sapiens, UniProt P30542).
T1 sequence (P30542 whole entry): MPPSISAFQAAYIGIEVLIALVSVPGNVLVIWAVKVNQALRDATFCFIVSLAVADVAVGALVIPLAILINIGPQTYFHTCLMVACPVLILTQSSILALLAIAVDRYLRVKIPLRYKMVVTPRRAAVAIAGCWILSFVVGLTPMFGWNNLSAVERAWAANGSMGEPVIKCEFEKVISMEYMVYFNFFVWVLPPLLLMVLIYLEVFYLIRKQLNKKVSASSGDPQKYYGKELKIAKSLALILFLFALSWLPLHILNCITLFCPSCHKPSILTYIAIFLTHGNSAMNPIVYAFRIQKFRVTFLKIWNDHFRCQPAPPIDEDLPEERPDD
The assay can be described thus: Displacement [3H]DPCPX from human adenosine A1 receptor expressed in CHO cell membrane incubated for 60 mins by microplate beta scintillation counting based radioligand inhibition assay. The assay is classed as cell membranes.

Assay [1] concerns the target T2, Adenosine receptor A3 (Homo sapiens) (UniProt P0DMS8).
T2 sequence (whole entry): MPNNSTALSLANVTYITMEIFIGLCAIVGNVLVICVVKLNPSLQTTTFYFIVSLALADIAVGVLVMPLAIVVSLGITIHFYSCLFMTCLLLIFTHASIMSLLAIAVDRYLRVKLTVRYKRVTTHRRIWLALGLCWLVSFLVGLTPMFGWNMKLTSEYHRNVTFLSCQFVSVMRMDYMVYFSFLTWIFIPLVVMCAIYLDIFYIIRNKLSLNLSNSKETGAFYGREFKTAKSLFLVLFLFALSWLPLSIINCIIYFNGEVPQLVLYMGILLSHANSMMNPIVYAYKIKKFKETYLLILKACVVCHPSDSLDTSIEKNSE
The assay can be described thus: Displacement of [3H]NECA from human adenosine A3 receptor expressed in HEK293 cell membrane at 10 uM incubated for 180 mins by microplate beta scintillation counting based radioligand inhibition assay relative to control. Background: Displacement assays read how much labelled ligand stays bound in the presence of the test substance.

For the next assay, the target named is T3, Adenosine receptor A3 (Homo sapiens, UniProt P0DMS8).
T3 sequence (P0DMS8 whole entry): T2 sequence (whole entry)
The assay can be described thus: Displacement of [3H]NECA from human adenosine A3 receptor expressed in HeLa cell membrane incubated for 180 mins by microplate beta scintillation counting based radioligand inhibition assay. The assay is classed as cell membranes.

Assay [2] deals with T4, Adenosine receptor A2a (Homo sapiens, UniProt P29274). The assay can be described thus: Displacement of [3H]CGS21680 from human adenosine A2A receptor expressed in HEK293 cell membrane incubated for 30 mins by microplate beta scintillation counting based radioligand inhibition assay.
T4 sequence (P29274 whole entry): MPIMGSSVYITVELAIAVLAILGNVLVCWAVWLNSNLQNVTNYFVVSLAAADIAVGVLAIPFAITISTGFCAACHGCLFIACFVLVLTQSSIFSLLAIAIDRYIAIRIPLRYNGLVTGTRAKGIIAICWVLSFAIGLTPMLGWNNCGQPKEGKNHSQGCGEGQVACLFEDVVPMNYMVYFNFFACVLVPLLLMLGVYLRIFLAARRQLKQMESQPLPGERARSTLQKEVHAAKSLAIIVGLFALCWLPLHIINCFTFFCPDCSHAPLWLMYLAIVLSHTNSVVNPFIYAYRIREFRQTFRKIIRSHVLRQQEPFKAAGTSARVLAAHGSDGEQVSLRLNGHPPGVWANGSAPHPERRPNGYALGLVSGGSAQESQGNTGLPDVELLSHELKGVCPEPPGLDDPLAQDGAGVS
Assay [3] concerns the target T5, Adenosine receptor A2b (Homo sapiens) (UniProt P29275).
T5 sequence (whole entry): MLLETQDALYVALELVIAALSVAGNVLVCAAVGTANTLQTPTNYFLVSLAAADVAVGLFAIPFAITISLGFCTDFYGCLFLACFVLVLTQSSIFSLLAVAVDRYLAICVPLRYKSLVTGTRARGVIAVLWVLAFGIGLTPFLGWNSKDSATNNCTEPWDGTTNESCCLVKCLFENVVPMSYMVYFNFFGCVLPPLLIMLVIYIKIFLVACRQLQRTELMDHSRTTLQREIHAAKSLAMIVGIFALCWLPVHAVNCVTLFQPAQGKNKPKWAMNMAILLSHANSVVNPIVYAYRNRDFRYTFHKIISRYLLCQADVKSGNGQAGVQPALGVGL
The assay can be described thus: Displacement of [3H]DPCPX from human adenosine A2B receptor expressed in HEK cell membrane at 10 uM incubated for 30 mins by microplate beta scintillation counting based radioligand inhibition assay relative to control. The class given is cell membranes. As to conditions: HEK293.

Assay [4] has as its system Blood. Nature of the assay: Inhibition of ADP-stimulated platelet aggregation in human whole blood assessed as decrease in platelet activation measured upto 15 mins by whole blood aggregometry assay. The class given is functional, tissue-based. Put shortly:
(§1)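 Human whole blood was pre-incubated 5 min with compound dissolved in 0.1% DMSO, or with 0.1% DMSO alone. Test concentrations were 10, 30 or 50 μM. Aggregation was triggered with 6.4 μM ADP or 1 μg/mL collagen and monitored for up to 15 min on a five-channel Multiplate analyzer. Read-out was area under the aggregation curve, n = 13 donors, paired Student's t-test.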

Assay [5] deals with Blood. The assay can be described thus: Inhibition of thrombus in human whole blood measured after 10 mins by microscopic analysis. The assay is classed as functional, tissue-based. Put shortly:
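Citrated human blood labelled with anti-CD61-PE, given compound or 0.1% DMSO 5 min beforehand, recalcified with 1 mM CaCl2, then perfused through type I collagen-coated channels at 20 dyn/cm2 for 5 min. Fluorescent thrombus area summed per donor (thrombi >50 μm2). Paired t-test, n = 9.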

The target in assay [6] is T4, Adenosine receptor A2a. Nature of the assay: Displacement of [3H]ZM241385 from human adenosine A2A receptor expressed in HeLa cells by beta scintillation counting analysis. The class given is cell-based.
Assay [7] concerns Blood. Nature of the assay: Inhibition of collagen-stimulated platelet aggregation in human whole blood assessed as decrease in platelet activation measured upto 15 mins by whole blood aggregometry assay. The assay is classed as functional, tissue-based. Put shortly: as §1
The next assay has as its target T6, Adenosine receptor A2b (Homo sapiens, UniProt P29275).
T6 sequence (P29275 whole entry): T5 sequence (whole entry)
The assay can be described thus: Displacement of [3H]DPCPX from human adenosine A2B receptor expressed in HEK cell membrane incubated for 30 mins by microplate beta scintillation counting based radioligand inhibition assay. The class given is cell membranes.

The structures appear in SMILES notation. Calls of active or inactive are those of the source. No cut-off for these calls is given here.

What is called Ki is the dissociation constant of the complex between target and ligand, obtained from inhibition or displacement. A low value points to a stronger hold on the target. `CCNC(=O)[C@H]1O[C@@H](n2cnc3c(NCCCCc4ccccc4)ncnc32)[C@H](O)[C@@H]1O` displayed a Ki at Adenosine receptor A1 of 803 nM.
As usually defined, the inhibition is the percentage by which the read-out fell short of the control. The molecule `Nc1nc(CCc2ccccc2)nc2c1ncn2[C@@H]1O[C@H](CO)[C@@H](O)[C@@H]1O` came in with an inhibition in assay [1] of 54%.
Regarding `Nc1ncnc2c1nc(C#Cc1ccccc1)n2[C@@H]1O[C@H](CO)[C@@H](O)[C@H]1O`, the Ki on Adenosine receptor A3 worked out at 856 nM. In other words, the sub-micromolar range.
Consider `Nc1ncnc2c1nc(CCc1ccccc1)n2[C@H]1C[C@H](O)[C@@H](CO)O1`, for which the inhibition in assay [1] came out at 44%.
On the same count and under the same terms, the value for `Nc1ncnc2c1nc(CCc1ccccc1)n2[C@@H]1O[C@H](CO)[C@@H](O)[C@H]1O` was 8%.
For the molecule `Nc1nc(C#Cc2ccccc2)nc2c1ncn2[C@@H]1O[C@H](CO)[C@@H](O)[C@H]1O`, the results for the inhibition constant (Ki) at Adenosine receptor A2a [2], on Adenosine receptor A3 and on Adenosine receptor A1 were 1040 nM, 42 nM and 646 nM, respectively.
In the case of `Nc1ncnc2c1ncn2[C@H]1C[C@H](O)[C@@H](CO)O1`, the inhibition in assay [1] stood at 5%; in [3] it was 12%.
With `Nc1ncnc2c1nc(C#Cc1ccccc1)n2[C@H]1C[C@H](O)[C@@H](CO)O1`, the figures for the inhibitory constant (Ki) on Adenosine receptor A2a [2] and at Adenosine receptor A3 were 1990 nM and 879 nM, respectively.
As to `OC[C@H]1O[C@@H](n2cnc3c(NCCCc4ccccc4)ncnc32)[C@H](O)[C@@H]1O`, the inhibition entry in the assay with Blood [4] and with Blood [5] was “Active” in each case. Moreover, the Ki on Adenosine receptor A3 stood at 54.6 nM; on Adenosine receptor A1 it was 78.8 nM.
For `Nc1nc(CCc2ccccc2)nc2c1ncn2[C@@H]1O[C@H](CO)[C@@H](O)[C@H]1O`, the values for the Ki on Adenosine receptor A3 and on Adenosine receptor A1 were 8610 nM and 1940 nM, respectively.
In turn, `OC[C@H]1O[C@@H](n2cnc3c(NCCCCc4ccccc4)ncnc32)[C@H](O)[C@@H]1O` registered a Ki at Adenosine receptor A1 of 864 nM.
`Nc1ncnc2c1ncn2[C@@H]1O[C@H](CO)[C@@H](O)[C@H]1OCOCCCc1ccccc1` registered an inhibition in assay [1] of 29%.
The term IC50 denotes the concentration at which inhibition is half-maximal. On Adenosine receptor A2a [6], `CCNC(=O)[C@H]1O[C@@H](n2cnc3c(NCCCc4ccccc4)ncnc32)[C@H](O)[C@@H]1O` gave an IC50 of 14600 nM. The inhibition entry in the assay with Blood [4] and in the assay on Blood [7] was “Active” each time. Moreover, the Ki on Adenosine receptor A3 was determined as 4.5 nM; on Adenosine receptor A2b it was 1380 nM.
For `OC[C@H]1O[C@@H](n2cnc3c(NCCCc4ccccc4)nc(Cl)nc32)C[C@@H]1O`, the inhibition in assay [3] turned out to be 1%. Also, the Ki at Adenosine receptor A3 came to 8770 nM; at Adenosine receptor A1, 13300 nM.
In the case of `Nc1nc(C#Cc2ccccc2)nc2c1ncn2[C@@H]1O[C@H](CO)[C@@H](O)[C@@H]1O`, the Ki on Adenosine receptor A3 amounted to 1230 nM.
